This note sets out measurements from ChEMBL document CHEMBL4818983, “Structure-activity relationship and hypoglycemic activity of tricyclic matrines with advantage of treating diabetic nephropathy” (Eur J Med Chem, 2020).

Data set [1] has as its system L6. The experiment in a line: Increase in glucose consumption in rat L6 cells at 20 uM after 24 hrs by glucose oxidase assay. It is filed as functional, cell-based. The method, boiled down: (§1)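 L6 myotubes treated with DMSO, compound or RGZ (20 μM) at the indicated concentrations for 24 h. Culture supernatants assayed for glucose consumption and lactate release; lysed cells assayed for ATP, normalized to protein. Mean ± SD of 3 independent experiments vs DMSO.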

For data set [2], the system named is Mus musculus. Briefly: Antidiabetic activity in KK-Ay mouse assessed as reduction in fasting blood glucose level at 5 mg/kg, po for 50 days by glucose oxidase method (reference value: 13.2 +/- 2.06 mM). It is filed as functional. Conditions: time 50 day. The method, boiled down:
(§2)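 Lipogenic-diet KK-Ay mice given 50 or 100 mg/kg compound or 5 mg/kg rosiglitazone orally for 50 days, C57BL/6J as normal controls. Fasting blood glucose, glycosylated haemoglobin, AGE, insulin, HOMA-IR, cholesterol, LDL-c, TG, serum creatinine and BUN determined. Mean ± SD, 8-9 mice per group.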

In data set [3] the test system is Mus musculus. Briefly: Antidiabetic activity in KK-Ay mouse assessed as effect on glycosylated haemoglobin level at 5 mg/kg, po for 50 days by glucose oxidase method (reference value: 8.74 +/- 1.08%). It is filed as functional. The conditions noted are these: time 50 day. In short, it runs like this:
as §2

Data set [4] relates to Mus musculus. Briefly: Antidiabetic activity in KK-Ay mouse assessed as effect on AGE level at 5 mg/kg, […] by ELISA (Rvb 2.85 +/- 0.92 ug/ml). It is filed as functional. (In general: In an ELISA, binding on a coated surface is turned into a signal by an enzyme label.)
For data set [5], the system named is Mus musculus. The experiment in a line: Antidiabetic activity in KK-Ay mouse assessed as effect on insulin level at 5 mg/kg, […] by ELISA (reference value: 226 +/- 15.5 mU/l). It is filed as functional.
Data set [6] has as its system Mus musculus. The experiment in a line: Antidiabetic activity in KK-Ay mouse assessed as effect on HOMA-IR level at 5 mg/kg, […] by ELISA (reference value: 137 +/- 18.4). It is filed as functional.
In data set [7] the test system is Mus musculus. Briefly: Antidiabetic activity in KK-Ay mouse assessed as effect on cholesterol level at 5 mg/kg, […] by ELISA (reference value: 7.38 +/- 1.03 mM). It is filed as functional.
For data set [8], the system named is Mus musculus. The experiment in a line: Antidiabetic activity in KK-Ay mouse assessed as effect on LDL level at 5 mg/kg, […] by ELISA (reference value: 1.11 +/- 0.24 mM). The data set is classed as functional.
Data set [9] relates to Mus musculus. The experiment in a line: Antidiabetic activity in KK-Ay mouse assessed as effect on Triglycerides level at 5 mg/kg, po for 24 hrs by ELISA (reference value: 4.01 +/- 1.83 mM). It is filed as functional.
Data set [10] has as its system Mus musculus. The experiment in a line: Antidiabetic activity in KK-Ay mouse assessed as effect on serum Creatinine level at 5 mg/kg, po for 24 hrs by ELISA (reference value: 124 +/- 35.1 uM). It is filed as functional.
In data set [11] the test system is Mus musculus. Briefly: Antidiabetic activity in KK-Ay mouse assessed as effect on BUN level at 5 mg/kg, […] by ELISA (reference value: 12.8 +/- 2.97 mM). The data set is classed as functional.
In data set [12] the test system is Mus musculus. The experiment in a line: Anti-diabetic activity in overnight fasted diabetic KK-Ay mouse assessed as increase in insulin responsiveness by measuring blood glucose at 5 mg/kg, po measured after 35 days by insulin tolerance test. The data set is classed as functional, organism-based. The conditions noted are these: time 35.0 day. In short, it runs like this:
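KK-Ay mice orally treated with 50 or 100 mg/kg compound or 5 mg/kg rosiglitazone, C57BL/6J as normal controls. After 35 days of treatment, oral glucose tolerance test and insulin tolerance test run. Blood glucose plotted against time, AUC calculated. Mean ± SD, 8-9 mice per group.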

Data set [13] in a line: Effect on high fat diet-fed KK-Ay mouse model of obesity and diabetes assessed as food intake at 5 mg/kg, po (reference value: 5.67 +/- 0.55 g/day). It is filed as ADME, organism-based. Conditions: in vivo. The method, boiled down:
(§3)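 KK-Ay mice on lipogenic diet, with C57BL/6J mice as normal controls, dosed orally at 50 or 100 mg/kg (test) or 5 mg/kg (RGZ). Food intake (g/day), water intake (mL/day) and body weight recorded before and after treatment; body weight gain calculated. Mean±SD, 8-9 mice per group.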

Data set [14] is described as follows: Effect on high fat diet-fed KK-Ay mouse model of obesity and diabetes assessed as water intake at 5 mg/kg, po (reference value: 21.2 +/- 4.17 ml/day). It is filed as ADME, organism-based. The conditions noted are these: in vivo. The method, boiled down:
as §3

Data set [15] can be described thus: Effect on high fat diet-fed KK-Ay mouse model of obesity and diabetes assessed as total body weight gain at 5 mg/kg, po (reference value: 43.5 +/- 5.24 g). It is filed as ADME, organism-based. The conditions noted are these: in vivo. The method, boiled down: as §3
The subject of data set [16] is Mus musculus. Briefly: Anti-diabetic activity in high fat diet-fed KK-Ay mouse model of obesity and diabetes assessed reduction in total protein level in urine at 5 mg/kg, po measured after 24 hrs. The data set is classed as functional, organism-based. In short, it runs like this:
(§4)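 Before study end, 24-h urine collected from C57BL/6J controls and KK-Ay mice (untreated, oral 50 or 100 mg/kg compound, or 5 mg/kg rosiglitazone). Volume, glucose, total protein and microalbumin measured by kits. Mean ± SD, 8-9 mice per group, vs C57BL/6J or untreated KK-Ay.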

For data set [17], the system named is Mus musculus. Briefly: Anti-diabetic activity in high fat diet-fed KK-Ay mouse model of obesity and diabetes assessed as reduction in microalbumin level in urine at 5 mg/kg, po measured after 24 hrs. The data set is classed as functional, organism-based. The method, boiled down:
as §4

Data set [18] relates to Mus musculus. The experiment in a line: Anti-diabetic activity in high fat diet-fed KK-Ay mouse model of obesity and diabetes assessed as improved pathological changes in kidney at 5 mg/kg, po by hematoxylin and eosin staining based histopathological analysis. It is filed as functional, organism-based. In short, it runs like this: (§5)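 Mice sacrificed at study end, with KK-Ay given 50 or 100 mg/kg compound or 5 mg/kg rosiglitazone orally and C57BL/6J as normal controls. Kidney and pancreas sections H&E stained, imaged at 200×, pathological changes scored. Mean ± SD of 8-9 mice per group.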

Data set [19] relates to Mus musculus. The experiment in a line: Anti-diabetic activity in high fat diet-fed KK-Ay mouse model of obesity and diabetes assessed as improved pathological changes in pancreas at 5 mg/kg, po by hematoxylin and eosin staining based histopathological analysis. The data set is classed as functional, organism-based. The method, boiled down:
as §5

Data set [20] concerns HepG2. The experiment in a line: Induction of glycolysis in human HepG2 cells assessed as reduction in cellular ATP production at 20 uM measured after 24 hrs. It is filed as functional, cell-based. In short, it runs like this:
(§6)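 HepG2 cells treated 24 h at the indicated concentrations; RGZ as reference. Supernatants used for glucose consumption and lactate release; lysed cells used for ATP, normalized to protein content. Mean ± SD of 3 or 4 separate experiments; compared with DMSO.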

The test system of data set [21] is HepG2. Briefly: Increase in glucose consumption in human HepG2 cells at 20 uM measured after 24 hrs. The data set is classed as functional, cell-based. In short, it runs like this:
as §6

Data set [22] deals with L6. Briefly: Induction of glycolysis in rat L6 cells assessed as reduction in cellular ATP production at 20 uM measured after 24 hrs. It is filed as functional, cell-based. The method, boiled down: as §1
Data set [23] concerns L6. Briefly: Increase in glucose consumption in rat L6 cells at 20 uM measured after 24 hrs. It is filed as functional, cell-based. The method, boiled down: as §1
The test system of data set [24] is L6. The experiment in a line: Induction of glycolysis in rat L6 cells assessed as increase in lactate release at 20 uM measured after 24 hrs.
For data set [25], the system named is HepG2. Briefly: Induction of glycolysis in human HepG2 cells assessed as increase in lactate release at 20 uM measured after 24 hrs.
Data set [26] deals with HepG2. The experiment in a line: Increase in glucose consumption in human HepG2 cells assessed as Gx/GDMSO ratio at 5 mM by glucose oxidase assay. It is filed as functional. The method, boiled down:
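HepG2 glucose consumption screen. Test compounds at 25 μM, metformin at 5 mM. Activity expressed as ratio of glucose consumption to DMSO-treated cells (Gx/G_DMSO).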

Each structure is given as a SMILES string. Activity calls are given as the source filed them. The calls are words filed in the database; no cut-off is given here.

`CN(CCOc1ccc(CC2SC(=O)NC2=O)cc1)c1ccccn1` (stereo unspecified) [ROSIGLITAZONE]: the result in the data set on L6 [1], in the data set with Mus musculus [12], with Mus musculus [16], in the data set on Mus musculus [17], in the data set on Mus musculus [18] and in the data set on Mus musculus [19] was Active. Besides, the result in the data set with HepG2 [20], in the data set with HepG2 [21], with L6 [23], in the data set with L6 [24] and in the data set on HepG2 [25] was Active. In addition, the Activity with Mus musculus [2] was found to be 7.66 mM; with Mus musculus [3], 6.09%; in the data set on Mus musculus [4], 1.27 µg/mL; with Mus musculus [5], 89.3 mU/L; in the data set with Mus musculus [6], 30.4; in the data set on Mus musculus [7], 8.31 mM. Besides, the Activity amounted to 1.08 mM in the data set with Mus musculus [8]; 1.84 mM in the data set on Mus musculus [9]; 51.6 µM in the data set on Mus musculus [10]; 12 mM in the data set on Mus musculus [11]; 4.58 g/day in [13]; 6.1 mL/day in data set [14]. Further, the figures for the Activity (in data set [15]; in the data set on L6 [22]) were 6.82 g and “Dose-Dependent Effect”, respectively.

As to `CN(C)C(=N)NC(=N)N` [METFORMIN], the Ratio in the data set with HepG2 [26] is listed as 1.53.
